Each block holds one compound with its values, some of them ahead of it.
Experiments:
[1] = Inhibition of Orai-mediated calcium entry in human Jurkat E6-1 cells after 1 hr by FLIPR assay; type: cell-based
[2] = Inhibition of Orai channel in phytohemagglutinin-stimulated human Jurkat E6-1 cells assessed as NFAT-induced transcription measured as IL-2 level after 20 hrs by ELISA; type: cell-based
[3] = target: Calcium release-activated calcium channel protein 1 (Homo sapiens, UniProt Q96D31); test: Inhibition of human Orai1/STIM1 expressed in HEK293 cells assessed as inhibition of channel-mediated calcium current by electrophysiology assay in presence of 10 mM EGTA; type: cell-based
Chain of Calcium release-activated calcium channel protein 1 (Q96D31 whole entry): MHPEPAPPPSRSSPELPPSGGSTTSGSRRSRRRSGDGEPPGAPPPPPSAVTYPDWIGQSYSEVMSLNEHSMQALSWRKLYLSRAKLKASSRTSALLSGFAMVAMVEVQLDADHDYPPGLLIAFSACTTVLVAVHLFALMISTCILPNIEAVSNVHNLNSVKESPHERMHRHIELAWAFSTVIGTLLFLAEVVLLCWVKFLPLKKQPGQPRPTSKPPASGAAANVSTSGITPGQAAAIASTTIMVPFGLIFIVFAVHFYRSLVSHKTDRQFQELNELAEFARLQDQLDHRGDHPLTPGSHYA
How it was run: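 Automated whole-cell patch clamp on HEK293 cells stably expressing human STIM1/Orai1. I_CRAC activated by passive store depletion with 10 mM EGTA in the internal solution. Holding potential 0 mV; 100 ms voltage ramps applied every 3 s. IC50 from normalized inhibition, at least 3 cells per concentration; values are mean ± SD of two or more determinations.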

LAD2 = test: Inhibition of degranulation in human LAD2 cells assessed as inhibition of IgE-induced beta-hexosaminidase release preincubated for 30 mins by p-nitrophenyl-N-acetyl-D-glucosamide-based spectrophotometric assay; type: functional, cell-based
How it was run: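 Human LAD2 mast cells sensitized overnight with 100 ng/mL biotin-IgE in SCF-containing medium. Supernatant β-hexosaminidase measured with p-nitrophenyl-N-acetyl-glucosamide (pH 4.5, 90 min, 37 °C), stopped with glycine pH 10, absorbance read at 405 nm.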

Blood = test: Inhibition of IL2 secretion in rat whole blood after 24 hrs by Rat IL-2 DuoSet assay; type: functional, tissue-based
How it was run: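 Rat whole blood diluted 1:4 in RPMI and stimulated with concanavalin A (62.5 µg/mL) in the presence of increasing compound concentrations for 24 h. Supernatant IL-2 quantified by rat IL-2 ELISA against a standard curve; IC50 derived.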

CHO = test: Cytotoxicity against CHO cells; type: cell-based; details: Cricetulus griseus
[4] = Drug metabolism in rat liver microsomes at 5 uM after 30 mins in presence of NADPH; type: ADME; details: read-out: Drug metabolism
How it was run: (§1)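 Rat or human hepatic microsomes (1 mg/mL protein) incubated with 5 µM compound plus NADPH for 30 min at 37 °C; result given as percent metabolized.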

[5] = Drug metabolism in human liver microsomes at 5 uM after 30 mins in presence of NADPH; type: ADME; details: read-out: Drug metabolism; how it was run: as §1
[6] = Passive permeability of the compound at 20 uM by PAMPA; type: ADME; details: read-out: permeability
[7] = Terminal half life in Wistar rat at 1 mg/kg, iv; type: ADME, organism-based; parameters: dose 1 mg/kg, route intravenous; details: in vivo, read-out: beta t1/2 (converted)
[8] = AUC (0 to 24 hrs) in Wistar rat at 1 mg/kg, iv; type: ADME, organism-based; parameters: time < 24 hr, dose 1 mg/kg, route intravenous; details: plasma
[9] = Clearance in Wistar rat at 1 mg/kg, iv; type: ADME, organism-based; parameters: dose 1 mg/kg, route intravenous; details: in vivo
[10] = Volume of distribution at steady state in Wistar rat at 1 mg/kg, iv; type: ADME, organism-based; parameters: dose 1 mg/kg, route intravenous; details: in vivo, read-out: Vdss
[11] = Cmax in Wistar rat at 10 mg/kg, po; type: ADME, organism-based; parameters: dose 10 mg/kg, route oral; details: in vivo
[12] = AUC (0 to 24 hrs) in Wistar rat at 10 mg/kg, po; type: ADME, organism-based; parameters: time < 24 hr, dose 10 mg/kg, route oral; details: plasma
[13] = Oral bioavailability in Wistar rat at 10 mg/kg; type: ADME, organism-based; details: in vivo
[14] = Solubility of the compound in water; type: physicochemical
[15] = Lipophilicity, log D of the compound at pH 7.4; type: physicochemical; details: buffer
Rattus norvegicus [16] = test: (§2) Antiinflammatory activity against ovalbumin-induced model of allergic inflammation in brown Norway rat assessed as inhibition of eosinophil infiltration in bronchoalveolar lavage fluid at 3 mg/kg, po bid 1 hr before and 6.5 hrs post ovalbumin challenge measured 24 hrs post challenge relative to vehicle-treated control; type: functional; details: Lung
How it was run: (§3)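 Brown Norway rats (200-250 g) sensitized i.p. with OVA/Alum on days 0, 14 and 21, then challenged with OVA aerosol on day 28. Oral dosing at 3, 10 or 30 mg/kg bid, 1 h before and 6.5 h after challenge. Vehicle: TPGS 11.7%, PEG-400 40%, propylene glycol 15%, water 33.3%. Eight rats per group. BALF eosinophils counted 24 h post-challenge; inhibition expressed versus vehicle. Dexamethasone served as positive control. Plasma levels measured by UPLC-MS.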

Rattus norvegicus [17] = test: as §2, with “10” for “3”; type: functional; details: Lung; how it was run: as §3
Rattus norvegicus [18] = test: as §2, with “30” for “3”; type: functional; details: Lung; how it was run: as §3
Rattus norvegicus [19] = test: as §2, with “compound administered orally” for “at 3 mg/kg, po”; type: functional, organism-based; details: Lung; how it was run: as §3
Rattus norvegicus [20] = test: as §2, with “against po dosed” for “against”, “plasma level >3-fold above IC50 for rat IL-2 inhibition compound administered” for “3 mg/kg, po”; type: functional; how it was run: as §3
Rattus norvegicus [21] = test: as §2, with “1” for “3”; type: functional; details: Lung
[22] = Plasma protein binding in Wistar rat; type: ADME, cell-free; details: read-out: PPB

IC50 [1]: > 10000 nM
Compound: Cc1cc(=O)n(C)cc1-c1cnc2[nH]c(-c3c(F)cccc3Cl)cc2c1

IC50 [1]: 71 nM
IC50 [2]: 40 nM
IC50 [3]: 104 nM
IC50 (LAD2): 443 nM
IC50 (Blood): 1300 nM
metabolised at 0.5 h, 5 µM [4]: 10%
metabolised at 0.5 h, 5 µM [5]: 15%
Papp at 20 µM [6]: 0.1 ×10⁻⁶ cm/s
half-life [7]: 2.1 h
AUC(0-t) at 24 h [8]: 596 ng·h/mL
clearance [9]: 24 mL/min/kg
Vd [10]: 4.2 L/kg
Cmax [11]: 153 ng/mL
AUC(0-t) at 24 h [12]: 2180 ng·h/mL
bioavailability [13]: 37%
solubility [14]: < 5 µg/mL
Compound: COc1cc(C)c(-c2cnc3[nH]c(-c4c(F)cccc4Cl)cc3c2)cn1
IC50 (CHO): > 100000 nM

IC50 [1]: 280 nM
IC50 [2]: 290 nM
Compound: Cc1cc(S(C)(=O)=O)ccc1-c1cnc2[nH]c(-c3c(F)cccc3Cl)cc2c1

IC50 [1]: > 10000 nM
Compound: Cc1cc(=O)[nH]cc1-c1cnc2[nH]c(-c3c(F)cccc3Cl)cc2c1

logD [15]: 3.5
IC50 [1]: 82 nM
IC50 [2]: 10 nM
Compound: COc1ccc(OC)c(-c2ccc(NC(=O)c3ccncc3F)cc2)c1

IC50 [1]: > 10000 nM
Compound: Cn1nc(C(F)(F)F)cc1-c1cnc2[nH]c(C3CCOCC3)cc2c1

IC50 [1]: 160 nM
IC50 [2]: 260 nM
Compound: Cn1nc(C(F)(F)F)cc1-c1cnc2[nH]c(-c3ccccc3Cl)cc2c1

IC50 [1]: 129 nM
IC50 [2]: 120 nM
Compound: Cc1cc(C(F)(F)F)ncc1-c1cnc2[nH]c(-c3c(F)cccc3Cl)cc2c1

IC50 [1]: 310 nM
IC50 [2]: 183 nM
Compound: Cn1nc(C(F)(F)F)cc1-c1cnc2[nH]c(C3CCCCC3)cc2c1

IC50 [1]: 150 nM
IC50 [2]: 68 nM
IC50 [3]: 440 nM
IC50 (LAD2): 630 nM
IC50 (Blood): 740 nM
metabolised at 0.5 h, 5 µM [4]: 10%
metabolised at 0.5 h, 5 µM [5]: < 5%
Papp at 20 µM [6]: 0.66 ×10⁻⁶ cm/s
half-life [7]: 8 h
AUC(0-t) at 24 h [8]: 1820 ng·h/mL
clearance [9]: 8 mL/min/kg
Vd [10]: 5 L/kg
Cmax [11]: 807 ng/mL
AUC(0-t) at 24 h [12]: 11200 ng·h/mL
bioavailability [13]: 62%
solubility [14]: < 5 µg/mL
Compound: COc1cc(OC)c(-c2cnc3[nH]c(-c4c(F)cccc4Cl)cc3c2)cn1
IC50 (CHO): > 100000 nM
inhibition in vivo at 3 mg/kg (Rattus norvegicus [16]): 9%
inhibition in vivo at 10 mg/kg (Rattus norvegicus [17]): 68%
inhibition in vivo at 30 mg/kg (Rattus norvegicus [18]): 75%
inhibition (Rattus norvegicus [19]): Dose-dependent effect
inhibition (INH) (Rattus norvegicus [20]): 70%

IC50 [1]: 88 nM
IC50 [2]: 117 nM
solubility [14]: < 1 µg/mL
Compound: Cc1nc2cc(-c3cnc4[nH]c(-c5c(F)cccc5Cl)cc4c3)c(Cl)cc2o1

IC50 [1]: 120 nM
IC50 [2]: 56 nM
solubility [14]: < 1 µg/mL
Compound: Fc1cccc(Cl)c1-c1cc2cc(-c3cc4c(cc3Cl)OC(F)(F)O4)cnc2[nH]1

Compound: C[C@@H]1C[C@H]2[C@@H]3CCC4=CC(=O)C=C[C@]4(C)[C@@]3(F)[C@@H](O)C[C@]2(C)[C@@]1(O)C(=O)CO [DEXAMETHASONE]
inhibition in vivo at 1 mg/kg (Rattus norvegicus [21]): 100%

logD [15]: 4.4
IC50 [1]: 75 nM
IC50 [2]: 10 nM
Compound: Cc1nnsc1C(=O)Nc1ccc(-n2nc(C(F)(F)F)cc2C(F)(F)F)cc1

IC50 [1]: 10000 nM
Compound: Cc1cc(S(=O)(=O)N2CCOCC2)ccc1-c1cnc2[nH]c(-c3c(F)cccc3Cl)cc2c1

IC50 [1]: 10000 nM
Compound: COc1ncc(-c2cnc3[nH]c(-c4c(F)cccc4Cl)cc3c2)c(C)n1

IC50 [1]: 140 nM
IC50 [2]: 73 nM
Compound: Cn1nc(C(F)(F)F)cc1-c1cnc2[nH]c(-c3c(F)cccc3F)cc2c1

IC50 [1]: 10000 nM
Compound: CNCc1ccc(-c2cnc3[nH]c(-c4c(F)cccc4Cl)cc3c2)c(C)c1

IC50 [1]: 66 nM
IC50 [2]: 23 nM
IC50 [3]: < 100 nM
IC50 (LAD2): 372 nM
IC50 (Blood): 500 nM
metabolised at 0.5 h, 5 µM [4]: < 5%
metabolised at 0.5 h, 5 µM [5]: < 5%
Papp at 20 µM [6]: < 0.05 ×10⁻⁶ cm/s
solubility [14]: < 5 µg/mL
fraction unbound [22]: < 0.001
Compound: Cn1nc(C(F)(F)F)cc1-c1cnc2[nH]c(-c3c(F)cccc3Cl)cc2c1
IC50 (CHO): > 100000 nM

IC50 [1]: 260 nM
IC50 [2]: 270 nM
Compound: Cn1nc(C(F)(F)F)cc1-c1cnc2[nH]c(C3CCCC3)cc2c1

IC50 [1]: 1400 nM
IC50 [2]: 3000 nM
Compound: Cn1nc(C(F)(F)F)cc1-c1cnc2[nH]c(Cc3ccccc3)cc2c1

IC50 [1]: 64 nM
IC50 [2]: 150 nM
Compound: Cc1cc(OC(F)F)ncc1-c1cnc2[nH]c(-c3c(F)cccc3Cl)cc2c1

IC50 [1]: 155 nM
IC50 [2]: 180 nM
Compound: CNS(=O)(=O)c1ccc(-c2cnc3[nH]c(-c4c(F)cccc4Cl)cc3c2)c(C)c1

IC50 [1]: 550 nM
IC50 [2]: 119 nM
Compound: Cc1cc(S(=O)(=O)N(C)C)ccc1-c1cnc2[nH]c(-c3c(F)cccc3Cl)cc2c1

Reference: ChEMBL document CHEMBL3399948, “Discovery of 7-azaindole derivatives as potent Orai inhibitors showing efficacy in a preclinical model of asthma” (Bioorg Med Chem Lett, 2015)
